Like-named read-outs stand apart in the source and are kept apart here.

Consider eight substances from PMC2191018 (The Journal of Experimental Medicine, 1993).

Assay [1] concerns biotin-YIPSAEK(IASA)I-specific CTL clones. Briefly: CTL recognition of peptide derivatives, statements over several clones. In kind it is cell-based, mouse. A digest of the protocol: (§1)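 Test peptide derivatives were titrated in threefold dilutions on P815 target cells in a 51Cr-release assay at an E/T ratio of 3:1, run 4 h at 37°C. Specific lysis = 100 × (experimental − spontaneous)/(total − spontaneous). Relative antigenic activity = concentration of the reference photoprobe giving 50% maximal lysis divided by that of the variant.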

Assay [2] has as its target Kd molecule. The conditions noted are these: compared with isomeric IASA-YIPSAEK(biotin)I or the parent derivative; cited from earlier work.
Assay [3] has as its target Kd molecule. The note with it: cited from earlier work.
Assay [4] concerns the target Kd molecule. Briefly: Kd photoaffinity labeling on CTL clones. The conditions noted are these: UV irradiation, Kd immunoprecipitated, SDS-PAGE 10%, reducing. In kind it is binding, mouse. In outline: (§2)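 Live CTL clone cells were washed into DMEM with 0.5% FCS and 10 mM Hepes. They were incubated with biotinylated 125I-IASA photoprobe (~2,000 Ci/mmol) plus human β2m, 4-5 h at 37°C in 5% CO2, then UV irradiated at 312 nm for 5 min at 4°C. Cells were lysed in 0.7% NP-40 with leupeptin, PMSF and iodoacetamide. Kd (mAb 20-8-4S) or TCR-α/β (H57-597) was immunoprecipitated and run on 10% reducing SDS-PAGE.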

Assay [5] has as its system TCR of biotin-YIPSAEK(IASA)I-specific CTL clones. The experiment in a line: TCR photoaffinity labeling on living CTL clones. It is filed as binding, mouse. The conditions noted are these: for TCR photoaffinity labeling: 4-5 h 37 C, UV 312 nm 5 min, TCR immunoprecipitated, SDS-PAGE. In outline: as §2
Assay [6] has the same test system. The note with it: different cell types; cited from earlier work.
The next assay has as its system CTL clone N9. The experiment in a line: 51Cr-release CTL recognition assay, clone N9. It is filed as cell-based, mouse. A digest of the protocol: as §1
The next assay relates to N9 TCR / Kd molecule. The experiment in a line: Inhibition of N9 TCR photoaffinity labeling by competitor peptides and mAbs. It is filed as binding, mouse. The conditions noted are these: competitor peptide at 300-fold molar excess; N9 cells; SDS-PAGE 10%, nonreducing.

As to biotin-YIPSAEK(ASA)I, the “improvement of recognition on removal of the iodine from the IASA group” value in assay [1] (the other four clones, versus biotin-YIPSAEK(IASA)I) is given as 6-12 fold.
Take biotin-YIPSAEK(IASA)I: the “binding to Kd molecules” value on Kd molecule [2] is “bound equally efficiently”. At Kd molecule [3], the Kd photoaffinity labeling entry is recorded as “could not”. The “recognition by clone O8” value in assay [1] (additional clone 08, data not shown) is “recognized”.
For the substance “lZSlASA-YIPSAEK(biotin)I [125IASA-YIPSAEK(biotin)I]”, the Kd photoaffinity labeling result on Kd molecule [4] (clone N1) is reported as “slightly reduced”; on Kd molecule [4] (clone N4), “efficient”; on Kd molecule [4] (clone N6) it was “efficient”; on Kd molecule [4] (clone N9) it was “efficient”; at Kd molecule [4] (clone N11), “slightly reduced”; at Kd molecule [4] (clone O1), “efficient”.
As to biotin-YIPSAEK(125IASA)I, the TCR photoaffinity labeling result in assay [5] (clone N1) was “No significant TCR labeling”; in assay [5] (clone N4), “showed TCR photoaffinity labeling”; in assay [5] (clone N9), “showed TCR photoaffinity labeling”; in assay [5] (clone N11) it was “showed TCR photoaffinity labeling”; in assay [5] (clone O1), “No significant TCR labeling”; in assay [5] (clone O7), “No significant TCR labeling”. Moreover, the TCR photoaffinity labeling result in assay [5] (clone O11) is listed as “No significant TCR labeling”. In assay [5] (clone N9, two-dimensional gel electrophoresis), the “photoaffinity-labeled TCR chain” value is “labeled both chains”.
As to IASA-YIPSAEK(biotin)I, at Kd molecule [3], the Kd photoaffinity labeling entry was “selectively labeled the Kd molecules”. Moreover, the TCR photoaffinity labeling result in assay [6] is given as “failsto label”.
Regarding “biotin-YIPSAEK (4-azido benzoic acid [ABA]I [biotin-YIPSAEK(ABA)I]”, the “efficiency of recognition relative to the original photoprobe” value in the assay with CTL clone N9 (clone N9, versus biotin-YIPSAEK(IASA)I) was “about 50 times”.
Turning to biotin-YIPSAEK(BA)I, in the assay with CTL clone N9 (clone N9, only clone among the eight to recognize this variant), the “recognition by clone N9 compared with the original conjugate” value is “as efficientlyas the original”.
Take YIPSAEKI [PbCS 253-260]: in the assay with N9 TCR / Kd molecule, the “effect on N9 TCR labeling by biotin-YIPSAEK(125IASA)I” value is on record as “abolished”.
